Experimental findings from PMC10334013 (International Journal of Tryptophan Research : IJTR, 2023) are described below.

One series concerns the target T1, human AHR (Homo sapiens, UniProt P35869).
T1 sequence (P35869 11-848): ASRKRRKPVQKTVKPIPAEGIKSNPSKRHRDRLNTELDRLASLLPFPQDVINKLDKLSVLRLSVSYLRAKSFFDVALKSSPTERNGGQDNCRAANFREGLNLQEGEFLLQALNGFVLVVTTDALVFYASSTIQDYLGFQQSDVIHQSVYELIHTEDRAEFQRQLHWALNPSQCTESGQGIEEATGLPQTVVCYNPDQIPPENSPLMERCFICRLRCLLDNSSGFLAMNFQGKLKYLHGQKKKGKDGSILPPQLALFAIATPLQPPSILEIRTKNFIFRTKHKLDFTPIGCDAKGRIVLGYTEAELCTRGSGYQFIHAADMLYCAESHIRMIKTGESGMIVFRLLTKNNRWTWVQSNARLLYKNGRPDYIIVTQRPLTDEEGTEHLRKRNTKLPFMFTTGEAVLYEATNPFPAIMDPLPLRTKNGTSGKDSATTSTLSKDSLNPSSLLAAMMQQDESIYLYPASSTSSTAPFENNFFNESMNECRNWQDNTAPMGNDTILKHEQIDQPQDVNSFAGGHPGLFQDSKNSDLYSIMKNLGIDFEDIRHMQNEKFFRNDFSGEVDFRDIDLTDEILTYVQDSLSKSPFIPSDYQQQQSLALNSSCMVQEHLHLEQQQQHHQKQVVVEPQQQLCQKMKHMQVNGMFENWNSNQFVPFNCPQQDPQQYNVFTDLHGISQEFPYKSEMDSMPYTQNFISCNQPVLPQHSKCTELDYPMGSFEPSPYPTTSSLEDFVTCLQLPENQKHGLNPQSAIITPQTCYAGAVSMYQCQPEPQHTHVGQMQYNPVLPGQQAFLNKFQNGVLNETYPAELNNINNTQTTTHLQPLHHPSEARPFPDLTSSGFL
Briefly: Human AHR-dependent luciferase reporter assay. The class given is cell-based. As to conditions: HepG2 40/6 luciferase reporter, 4 hours, normalized to 10 nM TCDD and VEH.

A further series concerns mouse AHR. Briefly: Mouse AHR-dependent luciferase reporter assay. In kind it is cell-based. As to conditions: Hepa 1.1 cells, 4 hours, mean concentrations measured in mouse sera. The method, boiled down: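 Hepa 1.1 cells were grown in αMEM with 8% FBS and 1% penicillin-streptomycin, then seeded 24 h before treatment. […] Lysate luciferase was read by luminometer and compared with vehicle; one-way ANOVA.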

For a further series, the system named is AHR target gene, CYP1A1. Briefly: CYP1A1 induction in Caco2 cells. The settings on record: 4 hours, mean serum concentrations. In kind it is cell-based, human.
In the next series the test system is IL1B. In kind it is cell-based, human. The settings on record: FLS co-treated with 0.5 ng/mL IL1β, 24 hours; TCDD 10 nM. The method, boiled down:
(§1)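 Primary human fibroblast-like synoviocytes from healthy donors, kept and treated in Synoviocyte Growth Medium. […] RNA was isolated and transcripts quantified by real-time qPCR relative to ACTB, normalised to TCDD (10 nM) and vehicle. Mean ± SEM; one-way ANOVA.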

For another series, the system named is EREG. The class given is cell-based, human. The settings on record: FLS co-treated with 0.5 ng/mL IL1β, 24 hours; TCDD 10 nM. The method, boiled down: as §1

Turning to `O=C(O)c1cc(=O)c2ccccc2[nH]1` [Kynurenic acid, kynurenic acid], the EC25 on human AHR stood at 0.0408 µM. As for `Nc1ccccc1C(=O)CC(N)C(=O)O` (centres unmarked) [Kynurenine, kynurenine], in the series on mouse AHR, the “induction of luciferase activity relative to the vehicle treatment” value was ~ 6 fold. Besides, the “AHR activity (CYP1A1 transcripts by qPCR) versus vehicle” value in the series with AHR target gene, CYP1A1 is recorded as “significantly different from the vehicle treatment”. The compound also yielded a 25% effect concentration (EC25) on human AHR of 1.76 µM. For `O=C(O)C(O)Cc1c[nH]c2ccccc12` (centres unmarked) [Indole-3-lactic acid, indole-3-lactic acid], the EC25 on human AHR was found to be 25.9 µM. On to `Clc1cc2c(cc1Cl)Oc1cc(Cl)c(Cl)cc1O2` [TCDD, 2,3,7,8-tetrachlorodibenzo-p-dioxin], for which, in the series on IL1B, the “induction in IL1B expression” value was determined as 192 fold. Moreover, the “induction in EREG expression” value in the series with EREG was found to be 27 fold.

As to `O=C(O)CCc1c[nH]c2ccccc12` [Indole-3-propionic acid, indole-3-propionic acid], the concentration for an effect of 25% (EC25) on human AHR was found to be 19.2 µM.
